From PubChem
Rows were chosen to be rich in hits. Some 4.6% of all compounds tested hit in one or more screens of this group.
CHO parental Ca: signal in parental CHO cells, OX1R antagonist counter-screen; inhibition, % at 5.6 µM; 330,000 compounds, 0.63% hits; AID 463079; parental CHO-K1, ATP-induced calcium, Fluo-8 fluorescence;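 active = inhibition above that plate's mean sample inhibition plus 3 SD, cut at about 26% in these data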
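Test system: parental CHO cells; detection: calcium-sensitive Fluo-8 fluorescence; evaluation: percent inhibition of calcium signal; also added: ATP as calcium-mobilizing challenge; repeats: one well per compound; control set: ATP-challenged DMSO wells low, unchallenged DMSO wells high; compound: single nominal dose of 5.6 µM per compound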
OX1R antag-1: antagonists of human orexin 1 receptor (OX1R); 330,000 compounds, 1.8% hits; AID 485270; O43613; inhibition, % at 6.6 µM; OX1R-expressing cells, FRET antagonist read-out; in the data active = inhibition mostly above about 38%, no sharp cut-off; inactive = mostly below about 40%
OX1R antag-2: blocks the human orexin 1 receptor; O43613; CHO/OX1R cells, Fluo-8 calcium fluorescence, orexin A; inhibition, % at 5 µM; 330,000 compounds, 0.43% hits; AID 434989;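 active = inhibition above its plate's threshold, mean inhibition of all tested compounds on the plate plus 3 SD, cut at about 37% in these data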
GPR7 antag: antagonists of human GPR7 (neuropeptides B/W receptor 1). P48145. GPR7-expressing cells, fluorescence antagonist assay. inhibition, % at 4.4 µM. 290,000 compounds, 1.1% hits. AID 1861; in the data active = inhibition above about 16%, passing the limit was not always enough;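 note: cells stimulated with the agonist NPW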
Target sequence (P48145 whole entry, looked up): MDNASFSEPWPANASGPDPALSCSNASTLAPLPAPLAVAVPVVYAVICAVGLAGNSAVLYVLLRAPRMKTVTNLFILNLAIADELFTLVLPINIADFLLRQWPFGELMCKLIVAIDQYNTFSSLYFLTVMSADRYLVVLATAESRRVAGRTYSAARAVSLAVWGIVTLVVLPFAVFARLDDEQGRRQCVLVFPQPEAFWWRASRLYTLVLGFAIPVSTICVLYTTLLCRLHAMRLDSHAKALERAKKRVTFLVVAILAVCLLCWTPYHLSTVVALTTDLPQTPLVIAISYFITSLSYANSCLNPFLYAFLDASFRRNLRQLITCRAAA
TAAR1 ag: agonists of human TAAR1; Q96RJ0; CHO RD-HGA16 TAAR1, Fluo-8 calcium fluorescence; vehicle wells 0%, saturating PEA agonist 100%; activation, % at 3 µM; 360,000 compounds, 0.99% hits;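 active = activation above the mean activation of all test compounds in the run plus 3 SD, cut at about 38% in these data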
Target sequence (Q96RJ0 whole entry, looked up): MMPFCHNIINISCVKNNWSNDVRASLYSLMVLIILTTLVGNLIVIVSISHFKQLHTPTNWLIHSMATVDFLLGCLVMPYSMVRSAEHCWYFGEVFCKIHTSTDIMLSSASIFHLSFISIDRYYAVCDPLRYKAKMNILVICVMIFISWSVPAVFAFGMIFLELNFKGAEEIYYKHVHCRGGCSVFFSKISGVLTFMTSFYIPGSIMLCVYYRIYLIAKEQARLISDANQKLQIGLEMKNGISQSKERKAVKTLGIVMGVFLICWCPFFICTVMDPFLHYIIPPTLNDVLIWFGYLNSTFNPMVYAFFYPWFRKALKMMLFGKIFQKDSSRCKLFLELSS
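Test system: RD-HGA16 (CHO) cells co-expressing Gα16 and hTAAR1 | Doses: Single dose, 3 µM | Schedule: 17-24 h seeding, 75 min 37 °C dye, 30 min RT | Evaluation: % activation from peak over basal fluorescence ratio, DMSO-to-PEA scaled | Technique: Kinetic Fluo-8 calcium fluorescence | Benchmarks: Low control DMSO, high control PEA (EC100)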
TAAR1 antag: human TAAR1 antagonism; Q96RJ0; CHO RD-HGA16 TAAR1, Fluo-8 calcium fluorescence, antagonist; inhibition, % at 3 µM; 360,000 compounds, 1.5% hits;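 active = inhibition above a per-plate cutoff, the mean inhibition of test compounds on that plate plus 3 SD, cut at about 49% in these data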
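Material: RD-HGA16 CHO cells with stable hTAAR1 and Gα16; Dosing: single nominal final test compound concentration of 3 µM; Schedule: seeding 17-24 h prior, 75-min 37 °C, 30-min RT dye loading; Detection: kinetic Fluo-8 calcium fluorescence measurement; Measure: % inhibition from peak post-agonist over basal fluorescence ratio; Benchmarks: vehicle and agonist controls.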
GPR7 antag cf: confirmation of human GPR7 antagonists. 2,400 compounds, 52% hits. inhibition, % at 4.4 µM. AID 1952. shares compounds with GPR7 antag. GPR7-expressing cells, calcium fluorescence antagonist mode; in the data active = inhibition above about 24%;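 note: stimulated with the GPR7 agonist NPW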
MCHR1 antagonist: counter-screen for GPR7 antagonists: antagonists of human MCHR1. shares compounds with GPR7 antag. MCHR1-expressing cells, fluorescence antagonist assay. inhibition, % at 4.4 µM. 2,400 compounds, 62% hits. AID 2148; in the data active = inhibition above about 22%
Hits are given with their value; – = inactive; · = not tested or not shown.

SMILES	CHO parental Ca	OX1R antag-1	OX1R antag-2	GPR7 antag	TAAR1 ag	TAAR1 antag	GPR7 antag cf	MCHR1 antagonist
O=C(COc1ncnc2sccc12)Nc1ccc(F)cc1F	–	–	–	–	–	–	·	·
CCCOc1ccc(N2C(=O)CC(N3CCN(c4nc5ccccc5s4)CC3)C2=O)cc1 (configuration not stated)	–	–	–	41.8	–	–	–	33.5
CCCCn1c(=N)n(CC(O)COc2cccc(C)c2)c2ccccc21 (configuration not stated)	–	–	–	33	–	–	37	46
COCc1cc(C)nc(SCc2ccc([N+](=O)[O-])cc2)c1C#N	–	–	–	29	–	–	–	–
O=C(Nc1cccnc1)c1ccc(COc2ccccc2Br)o1	–	–	–	69.3	–	–	33.0	54.0
O=C(COC(=O)CCc1c[nH]c2ccccc12)Nc1cc([N+](=O)[O-])ccc1Cl	–	–	–	–	–	–	·	·
O=C1NC(=S)S/C1=C\c1coc2ccc(O)cc2c1=O	–	–	–	21.0	–	–	–	–
CN(C)CCCNc1nc2sc3c(c2c(=O)n1CCc1ccccc1)CCCCC3	–	–	–	29	–	–	51	65
CS(=O)(=O)N(Cc1ccc(C(=O)N2CCc3ccccc3C2)cc1)c1ccccc1	–	–	–	–	–	–	·	·
COc1ccc(N2CCN(c3oc(COc4ccc(Cl)cc4Cl)nc3C#N)CC2)cc1	–	–	–	40.7	–	–	53.8	34.9
CNC[C@@H](Cc1ccccc1)NC[C@@H](CC1CCCCC1)NCCCc1ccccc1	–	–	–	65	–	–	82	93
CN1C(=C2C(=O)OC(C)(C)OC2=O)Sc2ccccc21	–	–	–	–	–	–	·	·
Cc1ccc(C(C)C)c(OCCNCc2ccccc2)c1	–	–	–	30	–	–	–	68
Cc1ccc(OCC(=O)Nc2cccc(C)n2)c(C)c1	–	–	–	–	–	–	·	·
Cc1ccc(NC(=O)C(C)N2CCN(C)CC2)cc1S(=O)(=O)N1CCOCC1 (configuration not stated)	–	–	–	·	–	–	·	·
Cc1ccc(N(CC(O)Cn2c3ccccc3c3ccccc32)S(C)(=O)=O)cc1 (configuration not stated)	–	–	–	24	–	–	30	45
CC(Oc1ccc(NC(=O)c2ccco2)cc1)C(=O)N1c2ccccc2CC1C (configuration not stated)	–	–	–	35.2	–	–	–	–
COC(=O)c1ccccc1NC(=O)c1ccc(COc2cccc3ccccc23)o1	–	–	–	–	–	–	·	·
CCOc1ccc(N(C(C)C(=O)Nc2cccnc2)S(C)(=O)=O)cc1 (configuration not stated)	–	–	–	–	–	–	·	·
COc1ccc2c(Cl)c(C(=O)N/N=C3\CCCC(=O)C3)sc2c1	–	–	–	24.3	–	–	–	27.7
COc1ccc(NC(=O)C(OC(=O)c2cnccn2)c2ccccc2)cc1Cl (configuration not stated)	–	–	–	32	–	–	–	–
OC1(c2ccccc2)CCN(Cc2ccccc2)C2CCCCC21 (configuration not stated)	–	–	–	33.8	–	–	–	–
O=c1[nH]c2cc3c(cc2cc1CN(CCc1ccccc1)Cc1nnnn1CC1CCCO1)OCO3 (configuration not stated)	–	–	–	–	–	–	·	·
Cc1ccc(S(=O)(=O)NCCCNc2ccc([N+](=O)[O-])cc2)cc1	–	–	–	41	–	–	45	71
Cc1ccc(NC(=O)c2ccccc2NS(=O)(=O)c2ccc(Cl)s2)cc1	–	–	–	–	–	–	·	·
SMILES	CHO parental Ca	OX1R antag-1	OX1R antag-2	GPR7 antag	TAAR1 ag	TAAR1 antag	GPR7 antag cf	MCHR1 antagonist
Cc1oc(C(=O)Nc2ccc(C(=O)O)cc2)cc1COc1ccccc1	–	–	–	–	–	–	·	·
N#C/C(=C\c1ccccc1)C(=O)NCc1ccc(F)cc1	–	–	–	22	–	–	43	47
COc1cc(OC)c(CN2CCc3c([nH]c4ccccc34)C2)cc1Br	–	–	–	29	–	–	–	–
N#Cc1ccc(S(=O)(=O)N2CCCN(c3ccc(C(F)(F)F)cn3)CC2)cc1	–	–	–	24.2	–	–	–	–
Cc1ccc(CNS(=O)(=O)c2ccc(C)s2)cc1	–	–	–	27.9	–	–	–	–
O=C(CSc1nnc(Cc2ccccc2)n1Cc1ccco1)NC1CCCC1	–	–	–	33.1	–	–	26.2	–
COc1cc(NC(=O)c2cc(-c3ccc(C)cc3)on2)cc(OC)c1OC	–	–	–	–	–	–	·	·
Cc1ccc(CS(=O)(=O)c2ncc(Cl)c(C(=O)Nc3ccc(OC(F)F)cc3)n2)cc1	59.1	–	51.0	42.6	–	–	83.9	96.4
CCN(CC)CCn1c(=N)n(CC(O)COc2ccccc2)c2ccccc21 (configuration not stated)	–	–	–	29	–	–	–	–
CCCCCCCC1CC(CSc2ncn[nH]2)OC1=O (configuration not stated)	–	–	–	21	–	–	38	38
CC(C)CN1CCN=C1N(C)C	–	–	–	·	–	–	·	·
CCC[C@@H](CN[C@@H](CNC)C(C)C)NCCCCc1ccccc1	–	–	–	–	–	–	·	·
O=C(O)c1ccc(CN2C(=O)c3ccc(Oc4ccc([N+](=O)[O-])cc4)cc3C2=O)cc1	–	–	–	39.2	–	–	–	–
Cc1cc(C[n+]2cc(Cl)ccc2N)c2ncccc2c1	–	–	–	23	–	–	29	24
CC(=O)N1CCN(CC(=O)Nc2cc([N+](=O)[O-])ccc2Cl)CC1	–	–	–	–	–	–	·	·
COc1ccccc1Cn1c(CCCO)nc2ccccc21	–	–	–	–	–	–	–	–
Cc1cccc(NC(=O)CSc2nc3ccccc3c(=O)n2C)c1C	·	·	·	·	–	–	·	·
CC(C)CC(=O)NC(=S)Nc1ccc(S(=O)(=O)Nc2nccs2)cc1	–	–	–	–	–	–	·	·
O=S(=O)(Cc1ccc(Cl)cc1)NCc1cccnc1	–	–	–	24.6	–	–	–	–
COc1ccc(-c2nc(SCC(=O)NC3CCCCC3)n[nH]2)cc1	·	·	·	23	–	–	–	35
CCCCC[C@@H](O)c1cc2ccccc2c(=O)o1	–	–	–	·	–	–	·	·
